{"source": "ChEMBL document CHEMBL5303300", "about": "“EUbOPEN Chemogenomics Library - Multiplex” (2023)", "system": "U2OS", "assay": "Multiplex assay against U2OS", "type": "toxicity, cell-based", "conditions": "human, number of replicates 2", "how_it_was_run": "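Cells were classed with CellPathfinder machine-learning gating, first as Hoechst high-intensity objects or normal cells, then (normal cells) as healthy, pyknosed or fragmented nuclei, and finally (pyknosed cells) as mitotic or apoptotic. Staining of live cells at seeding used Hoechst33342, BioTracker Green Microtubule Cytoskeleton Dye, MitoTracker Red and Annexin V Alexa Fluor 680, with imaging on a CQ1 microscope at 37°C and 5% CO2 after compound addition. Tubulin, mitochondrial-mass and membrane-permeability phenotypes are per cents of healthy-nucleus cells.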", "key": {"[1]": {"conditions": "12 h, 1 µM, compound concentration 1 uM"}, "[2]": {"conditions": "12 h, 10 µM, compound concentration 10 uM"}, "[3]": {"conditions": "24 h, 1 µM, compound concentration 1 uM"}, "[4]": {"conditions": "24 h, 10 µM, compound concentration 10 uM"}, "[5]": {"conditions": "48 h, 1 µM, compound concentration 1 uM"}, "[6]": {"conditions": "48 h, 10 µM, compound concentration 10 uM"}}, "note": "Several values for one entry are separate records, joined by “and”; a condition that tells them apart may be missing. Equal values may be shown once.", "data": [{"smiles": "CS(=O)(=O)c1ccc(NC(=O)c2cccc(COc3ccc(Br)cc3CNCCO)c2)c(Cl)c1.O=CO", "values": [{"measurement": "Population Apoptotic (%)", "setting": "[1]", "value": "80% and 76%"}, {"measurement": "Population Fragmented Nuclei (%)", "setting": "[1]", "value": 11, "unit": "%"}, {"measurement": "Population Healthy Nuclei (%)", "setting": "[1]", "value": "76% and 84%"}, {"measurement": "Population Hoechst High Intensity Objects (%)", "setting": "[1]", "value": 0, "unit": "%"}, {"measurement": "Population Mitotic Cells (%)", "setting": "[1]", "value": "20% and 24%"}, {"measurement": "Population Apoptotic (%)", "setting": "[2]", "value": "85% and 71%"}, {"measurement": "Population Healthy Nuclei (%)", "setting": "[2]", "value": "50% and 72%"}, {"measurement": "Population Hoechst High Intensity Objects (%)", "setting": "[2]", "value": 0, "unit": "%"}, {"measurement": "Population Apoptotic (%)", "setting": "[3]", "value": "50% and 79%"}, {"measurement": "Population Fragmented Nuclei (%)", "setting": "[3]", "value": "7% and 3%"}, {"measurement": "Population Healthy Nuclei (%)", "setting": "[3]", "value": "69% and 78%"}, {"measurement": "Population Hoechst High Intensity Objects (%)", "setting": "[3]", "value": 0, "unit": "%"}, {"measurement": "Population Mitotic Cells (%)", "setting": "[3]", "value": "50% and 20%"}, {"measurement": "Population Apoptotic (%)", "setting": "[4]", "value": 77, "unit": "%"}, {"measurement": "Population Healthy Nuclei (%)", "setting": "[4]", "value": "33% and 65%"}, {"measurement": "Population Hoechst High Intensity Objects (%)", "setting": "[4]", "value": 0, "unit": "%"}, {"measurement": "Population Mitotic Cells (%)", "setting": "[4]", "value": "46% and 22%"}, {"measurement": "Population Apoptotic (%)", "setting": "[5]", "value": "83% and 87%"}, {"measurement": "Population Fragmented Nuclei (%)", "setting": "[5]", "value": 7, "unit": "%"}, {"measurement": "Population Healthy Nuclei (%)", "setting": "[5]", "value": "67% and 79%"}, {"measurement": "Population Hoechst High Intensity Objects (%)", "setting": "[5]", "value": 0, "unit": "%"}, {"measurement": "Population Apoptotic (%)", "setting": "[6]", "value": "100% and 94%"}, {"measurement": "Population Healthy Nuclei (%)", "setting": "[6]", "value": "23% and 57%"}, {"measurement": "Population Hoechst High Intensity Objects (%)", "setting": "[6]", "value": 0, "unit": "%"}, {"measurement": "Population Mitotic Cells (%)", "setting": "[6]", "value": "0% and 5%"}]}, {"smiles": "C[C@@H](OC[C@@]1(c2ccccc2)CC[C@]2(CCC(=O)N2)CN1)c1cc(C(F)(F)F)cc(C(F)(F)F)c1", "note": "[ROLAPITANT]", "values": [{"measurement": "Population Apoptotic (%)", "setting": "[1]", "value": "20% and 40%"}, {"measurement": "Population Fragmented Nuclei (%)", "setting": "[1]", "value": "11% and 3%"}, {"measurement": "Population Healthy Nuclei (%)", "setting": "[1]", "value": "73% and 86%"}, {"measurement": "Population Hoechst High Intensity Objects (%)", "setting": "[1]", "value": 0, "unit": "%"}, {"measurement": "Population Membrane Permeable-Phenotype (%)", "setting": "[1]", "value": "4% and 1%"}, {"measurement": "Population Mitochondria Different-Phenotype (%)", "setting": "[1]", "value": 0, "unit": "%"}, {"measurement": "Population Mitotic Cells (%)", "setting": "[1]", "value": "80% and 59%"}, {"measurement": "Population Normal (%)", "setting": "[1]", "value": 100, "unit": "%"}, {"measurement": "Population Pyknosed Nuclei (%)", "setting": "[1]", "value": "14% and 9%"}, {"measurement": "Population Tubulin-Different-Phenotype (%)", "setting": "[1]", "value": "76% and 86%"}, {"measurement": "Population Apoptotic (%)", "setting": "[2]", "value": "37% and 50%"}, {"measurement": "Population Healthy Nuclei (%)", "setting": "[2]", "value": "85% and 71%"}, {"measurement": "Population Hoechst High Intensity Objects (%)", "setting": "[2]", "value": 0, "unit": "%"}, {"measurement": "Population Membrane Permeable-Phenotype (%)", "setting": "[2]", "value": "1% and 5%"}, {"measurement": "Population Mitochondria Different-Phenotype (%)", "setting": "[2]", "value": "0% and 5%"}, {"measurement": "Population Mitotic Cells (%)", "setting": "[2]", "value": "62% and 50%"}, {"measurement": "Population Normal (%)", "setting": "[2]", "value": "99% and 100%"}, {"measurement": "Population Pyknosed Nuclei (%)", "setting": "[2]", "value": "8% and 7%"}, {"measurement": "Population Tubulin-Different-Phenotype (%)", "setting": "[2]", "value": "87% and 30%"}, {"measurement": "Population Apoptotic (%)", "setting": "[3]", "value": "100% and 52%"}, {"measurement": "Population Fragmented Nuclei (%)", "setting": "[3]", "value": "7% and 2%"}, {"measurement": "Population Healthy Nuclei (%)", "setting": "[3]", "value": "90% and 87%"}, {"measurement": "Population Hoechst High Intensity Objects (%)", "setting": "[3]", "value": 0, "unit": "%"}, {"measurement": "Population Membrane Permeable-Phenotype (%)", "setting": "[3]", "value": "0% and 1%"}, {"measurement": "Population Mitochondria Different-Phenotype (%)", "setting": "[3]", "value": "0% and 1%"}, {"measurement": "Population Normal (%)", "setting": "[3]", "value": 100, "unit": "%"}, {"measurement": "Population Pyknosed Nuclei (%)", "setting": "[3]", "value": "2% and 9%"}, {"measurement": "Population Tubulin-Different-Phenotype (%)", "setting": "[3]", "value": "77% and 90%"}, {"measurement": "Population Apoptotic (%)", "setting": "[4]", "value": "48% and 50%"}, {"measurement": "Population Healthy Nuclei (%)", "setting": "[4]", "value": "89% and 77%"}, {"measurement": "Population Hoechst High Intensity Objects (%)", "setting": "[4]", "value": 0, "unit": "%"}, {"measurement": "Population Membrane Permeable-Phenotype (%)", "setting": "[4]", "value": "0% and 3%"}, {"measurement": "Population Mitochondria Different-Phenotype (%)", "setting": "[4]", "value": "0% and 3%"}, {"measurement": "Population Mitotic Cells (%)", "setting": "[4]", "value": "51% and 50%"}, {"measurement": "Population Normal (%)", "setting": "[4]", "value": "99% and 100%"}, {"measurement": "Population Pyknosed Nuclei (%)", "setting": "[4]", "value": "7% and 5%"}, {"measurement": "Population Tubulin-Different-Phenotype (%)", "setting": "[4]", "value": "91% and 35%"}, {"measurement": "Population Apoptotic (%)", "setting": "[5]", "value": "40% and 48%"}, {"measurement": "Population Fragmented Nuclei (%)", "setting": "[5]", "value": "5% and 1%"}, {"measurement": "Population Healthy Nuclei (%)", "setting": "[5]", "value": "87% and 92%"}, {"measurement": "Population Hoechst High Intensity Objects (%)", "setting": "[5]", "value": 0, "unit": "%"}, {"measurement": "Population Membrane Permeable-Phenotype (%)", "setting": "[5]", "value": 1, "unit": "%"}, {"measurement": "Population Mitochondria Different-Phenotype (%)", "setting": "[5]", "value": 0, "unit": "%"}, {"measurement": "Population Mitotic Cells (%)", "setting": "[5]", "value": "60% and 51%"}, {"measurement": "Population Normal (%)", "setting": "[5]", "value": "100% and 99%"}, {"measurement": "Population Pyknosed Nuclei (%)", "setting": "[5]", "value": "6% and 5%"}, {"measurement": "Population Tubulin-Different-Phenotype (%)", "setting": "[5]", "value": "87% and 91%"}, {"measurement": "Population Apoptotic (%)", "setting": "[6]", "value": "48% and 28%"}, {"measurement": "Population Fragmented Nuclei (%)", "setting": "[6]", "value": "2% and 7%"}, {"measurement": "Population Healthy Nuclei (%)", "setting": "[6]", "value": "90% and 78%"}, {"measurement": "Population Hoechst High Intensity Objects (%)", "setting": "[6]", "value": 0, "unit": "%"}, {"measurement": "Population Membrane Permeable-Phenotype (%)", "setting": "[6]", "value": "0% and 4%"}, {"measurement": "Population Mitochondria Different-Phenotype (%)", "setting": "[6]", "value": "0% and 4%"}, {"measurement": "Population Mitotic Cells (%)", "setting": "[6]", "value": "51% and 71%"}, {"measurement": "Population Normal (%)", "setting": "[6]", "value": 100, "unit": "%"}, {"measurement": "Population Pyknosed Nuclei (%)", "setting": "[6]", "value": "6% and 13%"}]}]}
